The values below come from ChEMBL document CHEMBL1144240, “Binding is not enough: flexibility is needed for photocrosslinking of Lck kinase by benzophenone photoligands” (Bioorg Med Chem, 2008).

Calls of active or inactive are those of the source. No cut-off for these calls is given here.

The target in data set [1] is T1, Tyrosine-protein kinase Lck (Homo sapiens, UniProt P06239). The experiment in a line: Inhibition of Lck by luciferase based assay. The gist of the method: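 Lck (prediluted to 46 ng/µl) was mixed with Src substrate peptide (0.25 mM stock) in 50 mM HEPES pH 7.3, 2.5 mM DTT, 0.01% Triton X-100 and 10 mM MgCl2, plus ligand at various concentrations. Reaction was started with 100 µM ATP stock and run 1 h at room temperature. Residual ATP was read by Kinase-Glo Plus luminescence after 10 min. IC50 with 95% CI from sigmoidal fit, n = 2 or 3.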

Data set [2] is described as follows: Chemical stability after 30 mins of UV irradiation by RP-HPLC. It counts as physicochemical. The conditions noted are these: read-out: Stability. The gist of the method:
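Free ligands in buffer solution were irradiated under a UV-A lamp (λmax 350 nm). Aliquots were taken at 0, 10 and 30 min, and intact ligand was quantified by HPLC with UV detection at 280 nm.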

In data set [3] the target is T1, Tyrosine-protein kinase Lck. As to the kind of experiment: Binding affinity to Lck assessed as photolabeling efficiency in presence of ATP-competitive Lck inhibitor by Western blot.
Target sequence in this assay (P06239 2-509 limits assumed): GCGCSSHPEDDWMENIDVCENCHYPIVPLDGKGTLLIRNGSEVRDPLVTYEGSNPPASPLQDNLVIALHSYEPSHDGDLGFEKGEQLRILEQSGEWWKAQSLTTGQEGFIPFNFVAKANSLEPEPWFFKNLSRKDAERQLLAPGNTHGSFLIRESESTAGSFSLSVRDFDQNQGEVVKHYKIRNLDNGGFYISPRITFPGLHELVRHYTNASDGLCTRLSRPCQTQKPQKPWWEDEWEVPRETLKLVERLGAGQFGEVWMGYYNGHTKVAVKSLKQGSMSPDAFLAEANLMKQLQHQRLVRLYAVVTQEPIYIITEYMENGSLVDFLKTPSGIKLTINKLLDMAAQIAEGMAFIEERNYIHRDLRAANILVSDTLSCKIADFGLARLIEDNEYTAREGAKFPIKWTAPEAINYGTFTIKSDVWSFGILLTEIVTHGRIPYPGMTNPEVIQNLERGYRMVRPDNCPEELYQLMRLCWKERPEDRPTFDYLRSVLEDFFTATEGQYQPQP
The target is the same in data set [4]. As to the kind of experiment: Binding affinity to Lck assessed as photolabeling efficiency by Western blot analysis. The gist of the method:
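Lck was photocrosslinked with each ligand at 0, 3, 9, 18, 36, 90 and 180 µM. Labeled-band intensities were plotted against probe concentration. EC50 (ligand concentration giving 50% of maximal labeling) and its 95% CI were obtained by sigmoidal dose-response fitting of triplicate trials (n = 3).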
Target sequence in this assay (P06239 whole entry): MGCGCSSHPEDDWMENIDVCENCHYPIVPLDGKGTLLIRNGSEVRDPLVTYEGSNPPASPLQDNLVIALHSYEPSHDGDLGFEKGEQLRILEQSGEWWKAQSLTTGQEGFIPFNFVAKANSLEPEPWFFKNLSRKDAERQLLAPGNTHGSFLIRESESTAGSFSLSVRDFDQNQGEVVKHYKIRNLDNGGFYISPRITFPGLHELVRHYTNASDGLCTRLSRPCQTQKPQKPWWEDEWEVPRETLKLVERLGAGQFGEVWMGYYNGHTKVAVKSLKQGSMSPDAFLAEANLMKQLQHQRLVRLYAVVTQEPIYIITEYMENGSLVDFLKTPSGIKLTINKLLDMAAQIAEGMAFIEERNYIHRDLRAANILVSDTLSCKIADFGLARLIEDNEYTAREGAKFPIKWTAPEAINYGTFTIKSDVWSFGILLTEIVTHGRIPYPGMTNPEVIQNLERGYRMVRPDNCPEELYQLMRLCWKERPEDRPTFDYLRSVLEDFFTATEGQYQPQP

With `Nc1ncnc2c1ncn2CC(=O)N(CCNC(=O)[C@@H](CCC(=O)O)NC(=O)[C@H](Cc1ccc(C(=O)c2ccccc2)cc1)NC(=O)CCCNC(=O)CCCC[C@@H]1SC[C@@H]2NC(=O)N[C@@H]21)CC(=O)NCC(=O)O`, the outcome in data set [1] and in data set [3] was inactive. For the same compound, in data set [2], the remaining at 0.5 h was 70%. The EC50 in data set [4] is 18.4 µM.

As to `Nc1ncnc2c1ncn2CC(=O)N(CCNC(=O)CNC(=O)[C@H](Cc1ccc(C(=O)c2ccccc2)cc1)NC(=O)CCCNC(=O)CCCC[C@@H]1SC[C@@H]2NC(=O)N[C@@H]21)CC(=O)NCC(=O)O`, the outcome in data set [1] and in data set [3] was inactive. The remaining at 0.5 h in data set [2] came out at 70%. Besides, the EC50 in data set [4] is 14.4 µM.

In the case of `Nc1ncnc2c1ncn2CC(=O)N(CCNC(=O)[C@H]1CCCCN1C(=O)[C@H](Cc1ccc(C(=O)c2ccccc2)cc1)NC(=O)CCCNC(=O)CCCC[C@@H]1SC[C@@H]2NC(=O)N[C@@H]21)CC(=O)NCC(=O)O`, the outcome in data set [1] was inactive. Also, the remaining at 0.5 h in data set [2] amounted to 70%. Also, the EC50 in data set [4] is > 150 µM.

Consider `Nc1ncnc2c1ncn2CC(=O)N(CCNC(=O)[C@H]1CCCN1C(=O)[C@H](Cc1ccc(C(=O)c2ccccc2)cc1)NC(=O)CCCNC(=O)CCCC[C@@H]1SC[C@@H]2NC(=O)N[C@@H]21)CC(=O)NCC(=O)O`, for which the IC50 in data set [1] turned out to be 50 µM. Further, in data set [2], the remaining at 0.5 h is 70%. For the same compound, in data set [4], the 50% effective concentration (EC50) was > 150 µM.

As for `Nc1ncnc2c1ncn2CC(=O)N(CCNC(=O)[C@@H](CO)NC(=O)[C@H](Cc1ccc(C(=O)c2ccccc2)cc1)NC(=O)CCCNC(=O)CCCC[C@@H]1SC[C@@H]2NC(=O)N[C@@H]21)CC(=O)NCC(=O)O`, in data set [1], the half-maximal inhibitory concentration (IC50) came out at 50 µM. Also, the remaining at 0.5 h in data set [2] is 70%. Further, the result in data set [3] was inactive. Further, the EC50 in data set [4] amounted to 23.3 µM.

Consider `Nc1ncnc2c1ncn2CC(=O)N(CCNC(=O)CCCNC(=O)[C@H](Cc1ccc(C(=O)c2ccccc2)cc1)NC(=O)CCCNC(=O)CCCC[C@@H]1SC[C@@H]2NC(=O)N[C@@H]21)CC(=O)NCC(=O)O`, for which the result in data set [1] and in data set [3] was inactive. In data set [2], the remaining at 0.5 h came to 70%. The EC50 in data set [4] came to 4.4 µM.
